# Measurements taken from ChEMBL document CHEMBL1127598, “Synthesis of a series of 4-(arylethynyl)-6-chloro-4-cyclopropyl-3,4-dihydroquinazolin-2(1H)-ones as novel non-nucleoside HIV-1 reverse transcriptase inhibitors” (J Med Chem, 1994).
# Legend:
# [1] = target: Human immunodeficiency virus type 1 reverse transcriptase (Human immunodeficiency virus 1, UniProt Q72547); assay: Ability to inhibit HIV-1 Reverse Transcriptase (RT) using an rC-dG template/primer
# [2] = system: MT4; assay: Concentration of compound which inhibited greater than 95% the spread of infection of cultured MT-4 cells; format: functional, Homo sapiens
# Method in brief: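 MT-4 cells infected with HIV-1 strain IIIb. The spread of infection was measured by p24 core antigen ELISA. The CIC95 is the lowest compound concentration that inhibited spread of infection by more than 95%.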
# [3] = system: MT4; assay: Compound was evaluated for the anti-viral activity against cultured MT-4 cells; format: functional, Homo sapiens
Compound,IC50 [1],ClC95 [2],ClC95 [3]
O=C1Nc2ccc(Cl)cc2C(C#Cc2cnccn2)(C2CC2)N1 (stereo not drawn),270 nM,,
O=C1Nc2ccc(Cl)cc2C(C#Cc2ccccc2)(C2CC2)N1 (stereo not drawn),17.7 nM,100 nM,
O=C1Nc2ccc(Cl)cc2[C@](C#Cc2ccccn2)(C2CC2)N1,9300 nM,,
O=C1Nc2ccc(Cl)cc2C(C#Cc2cncnc2)(C2CC2)N1 (stereo not drawn),1500 nM,,
O=C1Nc2ccc(Cl)cc2C(C#Cc2cccnc2)(C2CC2)N1 (stereo not drawn),64.5 nM,,
O=C1Nc2ccc(Cl)cc2C(C#Cc2ccccc2[N+](=O)[O-])(C2CC2)N1 (stereo not drawn),12.8 nM,,
N#Cc1ccccc1C#CC1(C2CC2)NC(=O)Nc2ccc(Cl)cc21 (stereo not drawn),10.8 nM,,12 nM
CCc1cc(NCc2nc3c(Cl)ccc(Cl)c3o2)c(O)nc1C [L-697661],,,50 nM
O=C1Nc2ccc(Cl)cc2C(C#Cc2cc([N+](=O)[O-])ccn2)(C2CC2)N1 (stereo not drawn),> 10000 nM,,
Cc1ccnc2c1NC(=O)c1cccnc1N2C1CC1 [NEVIRAPINE],,,100 nM
O=C1Nc2ccc(Cl)cc2[C@@](C#Cc2ccccn2)(C2CC2)N1,12 nM,,
O=C1Nc2ccc(Cl)cc2C(C#Cc2ccco2)(C2CC2)N1 (stereo not drawn),9.2 nM,,
O=C1Nc2ccc(Cl)cc2C(C#Cc2ccccn2)(C2CC2)N1 (stereo not drawn),23.2 nM,25 nM,
CN1C(=O)Nc2ccc(Cl)cc2C1(C#Cc1ccccn1)C1CC1 (stereo not drawn),19.6 nM,,
CC(C)=CCN1Cc2cccc3nc(S)n(c23)C[C@H]1C,70 nM,,200 nM
O=C1Nc2ccc(Cl)cc2C(C#Cc2ccncc2)(C2CC2)N1 (stereo not drawn),450 nM,,
O=C1Nc2ccc(Cl)cc2C(C#Cc2ncccn2)(C2CC2)N1 (stereo not drawn),130 nM,,
O=C1Nc2ccc(Cl)cc2C(C#Cc2nccs2)(C2CC2)N1 (stereo not drawn),10.9 nM,,12 nM
